The target in series [1] is T1, FAK (Homo sapiens, UniProt Q05397). The series is described as follows: Western blot of FAK-Tyr-397 phosphorylation in suspended Caco-2 cells. The format is cell-based. The method in brief:
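Caco-2 cells held in suspension on plates pre-coated with 1% heat-inactivated BSA to avoid adhesion-driven FAK activation. Treated with compound (100 pM–1000 nM) or H2O for 1 h at 37 °C, then lysed. Lysates resolved by 10% SDS-PAGE on nitrocellulose, probed for pTyr-397 FAK with total FAK as loading control. Read-out: pTyr-397/FAK fold change; n = 4–8.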
On the technique in general: Immunoblotting shows a protein as a band on a membrane.

Series [2] addresses T1, FAK. The conditions noted are these: 10 nM, suspended Caco-2 cells; ref Wang et al., 2019b; cited from earlier work.
The test system of series [3] is Caco-2 cells. To be noted: in vitro; ref Wang et al., 2019b; cited from earlier work.

Read-outs that look alike come from different tables or passages of the source.

T1 sequence (Q05397 whole entry): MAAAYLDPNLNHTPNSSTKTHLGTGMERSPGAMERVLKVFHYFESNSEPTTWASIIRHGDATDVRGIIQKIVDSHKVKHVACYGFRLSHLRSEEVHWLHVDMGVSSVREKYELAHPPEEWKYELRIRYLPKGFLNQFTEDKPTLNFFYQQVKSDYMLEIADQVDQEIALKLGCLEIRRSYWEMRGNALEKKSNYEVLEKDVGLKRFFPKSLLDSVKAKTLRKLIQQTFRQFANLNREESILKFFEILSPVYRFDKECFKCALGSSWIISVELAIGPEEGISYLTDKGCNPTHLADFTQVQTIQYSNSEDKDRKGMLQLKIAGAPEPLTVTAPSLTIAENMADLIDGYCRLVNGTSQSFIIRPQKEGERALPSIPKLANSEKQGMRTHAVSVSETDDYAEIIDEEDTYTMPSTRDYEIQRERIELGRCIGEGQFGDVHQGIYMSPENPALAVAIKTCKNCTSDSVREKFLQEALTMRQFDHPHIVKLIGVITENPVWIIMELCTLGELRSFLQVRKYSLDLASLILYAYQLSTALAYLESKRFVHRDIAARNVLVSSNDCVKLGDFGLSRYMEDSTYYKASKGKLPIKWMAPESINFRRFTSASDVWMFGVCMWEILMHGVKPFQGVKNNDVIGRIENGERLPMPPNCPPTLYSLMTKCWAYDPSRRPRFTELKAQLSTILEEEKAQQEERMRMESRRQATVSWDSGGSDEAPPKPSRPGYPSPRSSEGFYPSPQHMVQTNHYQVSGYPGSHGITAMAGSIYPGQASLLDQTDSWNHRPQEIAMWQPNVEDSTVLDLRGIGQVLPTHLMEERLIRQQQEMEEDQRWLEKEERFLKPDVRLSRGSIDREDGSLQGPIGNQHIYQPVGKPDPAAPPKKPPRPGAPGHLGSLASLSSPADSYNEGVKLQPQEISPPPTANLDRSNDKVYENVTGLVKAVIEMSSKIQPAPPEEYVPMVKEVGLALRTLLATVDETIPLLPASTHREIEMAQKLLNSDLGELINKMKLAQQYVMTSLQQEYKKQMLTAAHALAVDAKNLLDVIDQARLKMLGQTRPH

On to `CN(C)C(CNC(=O)Nc1cc(C(F)(F)F)ccc1N1CCOCC1)c1ccncc1` (stereo not shown) [M64, 1-(2-(dimethylamino)-2-(pyridin-4-yl)ethyl)-3-(2-morpholino-5-(trifluoromethyl)phenyl)urea], for which the FAK activation entry in series [1] (10–1000 nM) is recorded as “did not activate FAK”.

For `COc1ccc(C2CCCN2C(=O)Nc2cc(C(F)(F)F)ccc2N2CCOCC2)cc1` (stereo not shown) [ZN40099027], in series [1] (100 nM, Caco-2 cells), the “FAK activation (positive control)” value is “activates FAK”. In series [2], the FAK activation was 14.8%. For the same compound, in series [3], the “lowest concentration stimulating Caco-2 cell monolayer wound closure” value is 10 nM.

(Values after paper PMC9827036 (Current Research in Pharmacology and Drug Discovery, 2022).)
